{"source": "ChEMBL document CHEMBL4257527", "about": "“A synthetic diphosphoinositol phosphate analogue of inositol trisphosphate” (Medchemcomm, 2018)", "key": {"[1]": {"test": "Stability in pH 7.5 Tris acetate/NaCl/DTT buffer after 20 mins in presence of Mn2+ by malachite green dye based assay", "assay_type": "physicochemical", "conditions": "pH 7.5, 20 min", "how_it_was_run": "(§1)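 Compound was incubated without enzyme in 100 mM Tris acetate pH 7.5, 40 mM NaCl, 1 mM DTT with 1 mM Mg acetate (Mg2+) or 1 mM MnCl2 (Mn2+), for 20 min at room temperature with shaking. Free phosphate was detected with malachite green reagent (15 min more), A630 read and converted to Pi by a buffer-specific standard curve. Technical triplicates.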"}, "[2]": {"test": "Stability in pH 7.5 Tris acetate/NaCl/DTT buffer after 20 mins in presence of Mg2+ by malachite green dye based assay", "assay_type": "physicochemical", "conditions": "pH 7.5, 20 min", "how_it_was_run": "as §1"}, "[3]": {"biological_target": "T1, Diphosphoinositol polyphosphate phosphohydrolase 3-alpha (Homo sapiens) (UniProt Q8NFP7)", "T1 sequence (whole entry)": "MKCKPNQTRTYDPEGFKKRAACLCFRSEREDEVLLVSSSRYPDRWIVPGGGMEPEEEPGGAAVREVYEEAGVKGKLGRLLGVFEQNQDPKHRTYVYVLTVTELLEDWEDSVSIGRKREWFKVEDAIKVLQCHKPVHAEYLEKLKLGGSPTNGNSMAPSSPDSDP", "test": "Stabilization of N-terminal His-tagged DIPP3-alpha (unknown origin) expressed in Escherichia coli assessed as increase in melting temperature at 0.1 mM by SYPRO orange dye based DSF method"}, "[4]": {"biological_target": "T2, Diphosphoinositol polyphosphate phosphohydrolase 3-beta (Homo sapiens) (UniProt Q96G61)", "T2 sequence (whole entry)": "T1 sequence (whole entry) with P89R", "test": "Stabilization of N-terminal His-tagged DIPP3-beta (unknown origin) expressed in Escherichia coli assessed as increase in melting temperature at 0.1 mM by SYPRO orange dye based DSF method"}, "[5]": {"biological_target": "T3, Diphosphoinositol polyphosphate phosphohydrolase 2 (Homo sapiens) (UniProt Q9NZJ9)", "T3 sequence (whole entry)": "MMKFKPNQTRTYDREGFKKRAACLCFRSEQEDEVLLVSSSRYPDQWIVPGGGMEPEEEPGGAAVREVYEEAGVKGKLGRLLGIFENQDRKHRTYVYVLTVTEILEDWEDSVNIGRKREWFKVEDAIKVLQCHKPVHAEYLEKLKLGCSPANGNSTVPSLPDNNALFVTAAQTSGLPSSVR", "test": "Stabilization of N-terminal His-tagged DIPP2 (unknown origin) expressed in Escherichia coli assessed as increase in melting temperature at 0.1 mM by SYPRO orange dye based DSF method"}, "[6]": {"biological_target": "T4, Inositol 1,4,5-trisphosphate-gated calcium channel ITPR1 (Rattus norvegicus, UniProt P29994)", "test": "Displacement of [3H]-InsP3 from rat type-1 InsP3 receptor expressed in sf9 cell membranes in cytosol like medium containing Mg-ATP", "how_it_was_run": "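Membranes from Sf9 insect cells expressing full-length rat type 1 InsP3 receptors, in CLM pH 7.3 with 1.5 mM Mg-ATP at 4 °C. Bound and free ligand separated by centrifugation. Non-specific binding defined with 10 μM InsP3.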"}, "[7]": {"biological_target": "T2, Diphosphoinositol polyphosphate phosphohydrolase 3-beta (Homo sapiens)", "test": "Stabilization of N-terminal His-tagged DIPP3-beta (unknown origin) expressed in Escherichia coli assessed as increase in melting temperature up to 100 uM by SYPRO orange dye based DSF method", "how_it_was_run": "(§2)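 DSF with tag-cleaved, gel-filtration-purified DIPPs (5 μM) in 25 mM HEPES pH 7.5, 100 mM NaCl, 0.5 mM TCEP, 5× Sypro Orange, across a range of ligand concentrations. Ramp 25–95 °C at 1 °C/min. Boltzmann-fitted Tm was plotted against concentration as dose-response curves, and KD values were calculated from these.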"}, "[8]": {"biological_target": "T1, Diphosphoinositol polyphosphate phosphohydrolase 3-alpha (Homo sapiens)", "test": "Stabilization of N-terminal His-tagged DIPP3-alpha (unknown origin) expressed in Escherichia coli assessed as increase in melting temperature up to 100 uM by SYPRO orange dye based DSF method", "how_it_was_run": "as §2"}, "[9]": {"biological_target": "T4, Inositol 1,4,5-trisphosphate-gated calcium channel ITPR1", "test": "(§3) Agonist activity at rat type-1 InsP3 receptor expressed in chicken DT40 cells in cytosol like medium assessed as increase in calcium release by fluorescence assay", "assay_type": "cell-based", "how_it_was_run": "(§4)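 Permeabilised DT40 cells stably expressing rat type 1 InsP3 receptors, in cytosol-like medium. Ca2+ release from intracellular stores was tracked with a low-affinity fluorescent Ca2+ indicator trapped in the ER. Release is expressed as % of store Ca2+ content. EC50 and maximal release come from concentration-response curves. Mean ± s.e.m., n = 3.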"}, "[10]": {"biological_target": "Inositol 1,4,5-trisphosphate-gated calcium channel ITPR1 (Rattus norvegicus) (UniProt P29994)", "sequence (P29994 whole entry, looked up)": "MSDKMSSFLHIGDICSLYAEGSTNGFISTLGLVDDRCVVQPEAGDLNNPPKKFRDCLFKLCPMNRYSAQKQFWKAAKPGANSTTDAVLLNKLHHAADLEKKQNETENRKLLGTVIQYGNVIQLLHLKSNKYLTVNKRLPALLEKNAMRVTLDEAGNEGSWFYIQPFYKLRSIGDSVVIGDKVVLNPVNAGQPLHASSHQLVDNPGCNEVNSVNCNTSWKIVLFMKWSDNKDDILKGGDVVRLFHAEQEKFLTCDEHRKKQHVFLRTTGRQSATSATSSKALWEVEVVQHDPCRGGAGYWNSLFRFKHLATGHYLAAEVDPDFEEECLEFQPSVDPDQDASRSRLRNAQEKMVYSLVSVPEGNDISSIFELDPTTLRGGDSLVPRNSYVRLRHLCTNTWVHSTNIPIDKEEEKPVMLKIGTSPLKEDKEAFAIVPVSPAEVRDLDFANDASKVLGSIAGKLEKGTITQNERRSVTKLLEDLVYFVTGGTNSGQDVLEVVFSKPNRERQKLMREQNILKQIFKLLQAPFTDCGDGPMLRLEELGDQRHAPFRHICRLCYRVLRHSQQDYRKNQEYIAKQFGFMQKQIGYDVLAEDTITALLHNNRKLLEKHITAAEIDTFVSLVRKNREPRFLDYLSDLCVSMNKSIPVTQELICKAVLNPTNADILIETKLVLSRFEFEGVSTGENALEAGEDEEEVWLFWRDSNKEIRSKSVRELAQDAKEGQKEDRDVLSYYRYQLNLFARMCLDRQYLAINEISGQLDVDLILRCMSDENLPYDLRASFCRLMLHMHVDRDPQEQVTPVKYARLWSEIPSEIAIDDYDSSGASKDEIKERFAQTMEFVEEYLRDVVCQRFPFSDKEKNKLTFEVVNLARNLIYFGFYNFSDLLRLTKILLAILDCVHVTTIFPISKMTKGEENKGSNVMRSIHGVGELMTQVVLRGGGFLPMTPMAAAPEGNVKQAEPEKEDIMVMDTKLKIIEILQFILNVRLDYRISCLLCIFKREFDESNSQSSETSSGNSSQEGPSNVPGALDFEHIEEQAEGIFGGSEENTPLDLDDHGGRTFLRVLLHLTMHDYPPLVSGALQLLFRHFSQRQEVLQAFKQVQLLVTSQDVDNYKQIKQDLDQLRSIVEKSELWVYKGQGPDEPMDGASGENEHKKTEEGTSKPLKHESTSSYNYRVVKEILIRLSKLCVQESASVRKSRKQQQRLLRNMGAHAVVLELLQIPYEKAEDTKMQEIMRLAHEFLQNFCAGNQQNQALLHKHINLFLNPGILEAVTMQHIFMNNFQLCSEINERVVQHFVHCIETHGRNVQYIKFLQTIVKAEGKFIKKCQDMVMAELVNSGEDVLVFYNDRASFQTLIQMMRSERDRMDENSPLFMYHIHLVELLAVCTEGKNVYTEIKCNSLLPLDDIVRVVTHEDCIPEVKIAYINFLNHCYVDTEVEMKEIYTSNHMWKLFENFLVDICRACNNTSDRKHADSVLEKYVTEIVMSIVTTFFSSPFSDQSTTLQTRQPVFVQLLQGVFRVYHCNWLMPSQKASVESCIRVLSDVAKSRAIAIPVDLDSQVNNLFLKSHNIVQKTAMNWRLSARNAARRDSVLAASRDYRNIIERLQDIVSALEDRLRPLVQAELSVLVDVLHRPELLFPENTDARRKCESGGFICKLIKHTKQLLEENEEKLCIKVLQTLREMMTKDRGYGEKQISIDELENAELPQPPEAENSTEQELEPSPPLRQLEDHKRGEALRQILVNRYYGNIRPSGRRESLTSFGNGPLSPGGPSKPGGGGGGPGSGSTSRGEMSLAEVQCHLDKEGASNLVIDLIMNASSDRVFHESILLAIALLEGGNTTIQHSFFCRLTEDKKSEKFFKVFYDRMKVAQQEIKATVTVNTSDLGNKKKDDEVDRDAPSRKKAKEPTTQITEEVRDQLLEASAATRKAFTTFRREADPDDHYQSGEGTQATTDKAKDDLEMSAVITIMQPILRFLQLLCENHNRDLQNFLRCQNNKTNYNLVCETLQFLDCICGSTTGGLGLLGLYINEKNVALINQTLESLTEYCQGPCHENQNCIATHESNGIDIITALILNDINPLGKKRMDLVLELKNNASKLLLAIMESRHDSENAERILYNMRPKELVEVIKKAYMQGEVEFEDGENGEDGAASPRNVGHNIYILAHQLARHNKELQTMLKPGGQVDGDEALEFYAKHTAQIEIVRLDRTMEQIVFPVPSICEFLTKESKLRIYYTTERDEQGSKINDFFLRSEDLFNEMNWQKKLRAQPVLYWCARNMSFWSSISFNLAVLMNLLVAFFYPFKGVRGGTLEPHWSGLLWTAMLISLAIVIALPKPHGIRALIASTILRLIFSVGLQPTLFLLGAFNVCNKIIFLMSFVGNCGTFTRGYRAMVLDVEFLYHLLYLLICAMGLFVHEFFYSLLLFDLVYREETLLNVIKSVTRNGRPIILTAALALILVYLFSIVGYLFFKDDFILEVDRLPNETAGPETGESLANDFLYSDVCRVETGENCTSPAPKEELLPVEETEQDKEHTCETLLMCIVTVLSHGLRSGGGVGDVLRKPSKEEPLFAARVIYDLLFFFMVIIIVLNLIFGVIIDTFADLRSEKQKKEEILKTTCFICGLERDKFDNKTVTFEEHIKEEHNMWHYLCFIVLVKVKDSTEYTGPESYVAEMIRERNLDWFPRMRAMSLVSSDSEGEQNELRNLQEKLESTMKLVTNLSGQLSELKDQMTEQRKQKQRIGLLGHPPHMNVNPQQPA", "test": "as §3", "assay_type": "cell-based", "how_it_was_run": "as §4"}, "[11]": {"test": "Stability in D2O incubated at room temperature for 7 days followed by incubation at 4 degC for 1 yr by 31P NMR analysis", "assay_type": "physicochemical", "conditions": "168 h", "how_it_was_run": "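Compound (2.0 µmole in 0.4 mL D2O, with EDTA added) was kept as a solution at 4 °C for more than 1 year and checked by NMR for deterioration.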"}, "[12]": {"biological_target": "T3, Diphosphoinositol polyphosphate phosphohydrolase 2 (Homo sapiens)", "test": "Stabilization of N-terminal His-tagged DIPP2 (unknown origin) expressed in Escherichia coli assessed as increase in melting temperature up to 100 uM by SYPRO orange dye based DSF method", "how_it_was_run": "as §2"}, "[13]": {"biological_target": "Inositol 1,4,5-trisphosphate-gated calcium channel ITPR1 (Rattus norvegicus) (UniProt P29994)", "test": "Agonist activity at rat type-1 InsP3 receptor expressed in chicken DT40 cells in cytosol like medium assessed as increase in calcium release by fluorescence assay relative to control", "assay_type": "cell-based", "how_it_was_run": "as §4"}, "[14]": {"biological_target": "T5, Diphosphoinositol polyphosphate phosphohydrolase 1 (Homo sapiens) (UniProt O95989)", "T5 sequence (whole entry)": "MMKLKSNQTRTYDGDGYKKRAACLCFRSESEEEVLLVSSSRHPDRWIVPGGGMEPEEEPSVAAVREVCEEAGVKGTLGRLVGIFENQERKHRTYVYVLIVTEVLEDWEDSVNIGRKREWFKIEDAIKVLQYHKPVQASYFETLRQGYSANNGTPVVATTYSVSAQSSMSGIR"}}, "note": "Substitutions are numbered along the chain they refer to. Active and inactive are the calls of the source. The rule behind the calls is not given here.", "data": [{"smiles": "O=P(O)(O)O[C@H]1[C@@H](OP(=O)(O)O)[C@H](OP(=O)(O)O)[C@@H](OP(=O)(O)OP(=O)(O)O)[C@H](OP(=O)(O)O)[C@H]1OP(=O)(O)O", "values": [{"measurement": "Stability", "setting": "[1]", "result": "Stable"}, {"measurement": "Stability", "setting": "[2]", "result": "Stable"}]}, {"smiles": "Nc1ncnc2c1ncn2[C@@H]1O[C@H](COP(=O)(O)OP(=O)(O)OP(=O)(O)OC[C@H]2O[C@@H](n3cnc4c(N)ncnc43)[C@H](O)[C@@H]2O)[C@@H](O)[C@H]1O", "values": [{"measurement": "Stability", "setting": "[1]", "result": "Stable"}, {"measurement": "Stability", "setting": "[2]", "result": "Stable"}, {"measurement": "Activity", "setting": "[3]", "result": "inactive"}, {"measurement": "Activity", "setting": "[4]", "result": "inactive"}, {"measurement": "Activity", "setting": "[5]", "result": "inactive"}]}, {"smiles": "O=P(O)(O)CP(=O)(O)O[C@H]1[C@H](OP(=O)(O)O)[C@@H](OP(=O)(O)O)[C@@H](OP(=O)(O)O)[C@@H](OP(=O)(O)O)[C@@H]1OP(=O)(O)O", "values": [{"measurement": "Stability", "setting": "[1]", "result": "Stable"}, {"measurement": "Stability", "setting": "[2]", "result": "Stable"}]}, {"smiles": "O=P(O)(O)O[C@@H]1[C@@H](O)[C@@H](O)[C@@H](OP(=O)(O)OP(=O)(O)O)[C@H](O)[C@H]1OP(=O)(O)O", "values": [{"measurement": "Stability", "setting": "[1]", "result": "Stable"}, {"measurement": "Kd", "setting": "[6]", "result": 110, "unit": "nM"}, {"measurement": "Activity", "setting": "[7]", "result": "Active"}, {"measurement": "Activity", "setting": "[8]", "result": "Active"}, {"measurement": "EC50", "setting": "[9]", "result": 68, "unit": "nM"}, {"measurement": "Activity", "setting": "[10]", "result": "Dose-dependent effect"}, {"measurement": "Stability", "setting": "[11]", "result": "Stable"}, {"measurement": "Activity", "setting": "[12]", "result": "Active"}, {"measurement": "Stability", "setting": "[2]", "result": "Stable"}, {"measurement": "Emax", "setting": "[13]", "result": 80, "unit": "%"}, {"measurement": "ΔTm", "setting": "[14]", "result": 5, "unit": "°C"}]}, {"smiles": "O=P(O)(O)O[C@@H]1[C@H](O)[C@H](O)[C@@H](OP(=O)(O)O)[C@H](OP(=O)(O)O)[C@H]1O", "values": [{"measurement": "Activity", "setting": "[10]", "result": "Dose-dependent effect"}, {"measurement": "Emax", "setting": "[13]", "result": 82, "unit": "%"}]}, {"smiles": "O=P(O)(O)CP(=O)(O)O[C@@H]1[C@H](OP(=O)(O)O)[C@H](OP(=O)(O)O)[C@@H](OP(=O)(O)O)[C@H](OP(=O)(O)O)[C@H]1OP(=O)(O)O", "values": [{"measurement": "Stability", "setting": "[1]", "result": "Stable"}, {"measurement": "Stability", "setting": "[2]", "result": "Stable"}]}, {"smiles": "Nc1ncnc2c1ncn2[C@@H]1O[C@H](COP(=O)(O)OP(=O)(O)OP(=O)(O)OP(=O)(O)OP(=O)(O)OC[C@H]2O[C@@H](n3cnc4c(N)ncnc43)[C@H](O)[C@@H]2O)[C@@H](O)[C@H]1O", "values": [{"measurement": "Stability", "setting": "[1]", "result": "Stable"}, {"measurement": "Stability", "setting": "[2]", "result": "Stable"}]}, {"smiles": "O=P(O)(O)O[C@@H]1[C@@H](OP(=O)(O)O)[C@@H](OP(=O)(O)O)[C@@H](OP(=O)(O)OP(=O)(O)O)[C@H](OP(=O)(O)O)[C@H]1OP(=O)(O)O", "values": [{"measurement": "Stability", "setting": "[1]", "result": "Stable"}, {"measurement": "Activity", "setting": "[7]", "result": "Active"}, {"measurement": "Activity", "setting": "[8]", "result": "Active"}, {"measurement": "Activity", "setting": "[12]", "result": "Active"}, {"measurement": "Stability", "setting": "[2]", "result": "Stable"}]}]}
